Laboratory results taken from ChEMBL document CHEMBL1765020, “Synthesis and structure-affinity relationships of novel dibenzylideneacetone derivatives as probes for β-amyloid plaques” (J Med Chem, 2011).
Calls of active or inactive are those of the source. No cut-off for these calls is given here.

How the values were obtained:
[1] = biological target: Amyloid-beta precursor protein (Homo sapiens) (UniProt P05067); assay: Binding affinity to amyloid beta (1 to 42) aggregate in Alzheimer disease patient brain by immunohistochemical staining using amyloid beta antibody; details: tested as the 18F-labelled form
Method in brief: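 Plaque presence and location in the AD patient temporal-lobe sections were confirmed by immunohistochemistry with monoclonal anti-Aβ1-42 antibody BC05.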

[2] = Displacement of [125I]IMPY from amyloid beta (1 to 42) aggregate after 2 hrs by gamma counting
Method in brief: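 Competition binding in 1 mL PBS (0.2 M, pH 7.4). Aggregated Aβ1-42 fibrils (60 nM final) with [125I]IMPY and inhibitor at 10^-5 to 10^-10 M, added in ethanol. Nonspecific binding was defined with 1 μM IMPY. Incubated 2 h at 37 °C with shaking, then vacuum-filtered through glass fibre filters and the bound fraction gamma-counted. IC50 was converted to Ki by Cheng-Prusoff; triplicate, mean ± SD.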

Mus musculus [3] = organism: Mus musculus; assay: Binding affinity to amyloid beta (1 to 42) aggregate in APP/PS1 transgenic C57BL/6 mouse brain by Thioflavin S fluorescent staining assay; format: tissue-based; details: C57BL6, tested as the 18F-labelled form
Method in brief: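 The same Tg mouse sections used for autoradiography were stained with thioflavin S to locate plaques. Fluorescence was viewed by microscope: excitation 400–440 nm, dichroic 455 nm, long-pass 470 nm.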

Mus musculus [4] = organism: Mus musculus; assay: Binding affinity to amyloid beta (1 to 42) aggregate in APP/PS1 transgenic C57BL/6 mouse brain after 1 hr by autoradiography; format: tissue-based; details: C57BL6, tested as the 18F-labelled form
Method in brief: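 Paraffin brain sections from 12-month-old male C57BL6-APP/PS1 mice, with wild-type male C57BL6 controls, were deparaffinized through xylene and graded ethanol, then held 30 min in PBS (0.2 M, pH 7.4). Sections were incubated 1 h at room temperature with radiotracer (5 μCi/100 μL), washed 3 min in 40% ethanol, rinsed in water, dried and exposed to an imaging plate overnight.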

Sequence of Amyloid-beta precursor protein (Homo sapiens) (P05067 whole entry): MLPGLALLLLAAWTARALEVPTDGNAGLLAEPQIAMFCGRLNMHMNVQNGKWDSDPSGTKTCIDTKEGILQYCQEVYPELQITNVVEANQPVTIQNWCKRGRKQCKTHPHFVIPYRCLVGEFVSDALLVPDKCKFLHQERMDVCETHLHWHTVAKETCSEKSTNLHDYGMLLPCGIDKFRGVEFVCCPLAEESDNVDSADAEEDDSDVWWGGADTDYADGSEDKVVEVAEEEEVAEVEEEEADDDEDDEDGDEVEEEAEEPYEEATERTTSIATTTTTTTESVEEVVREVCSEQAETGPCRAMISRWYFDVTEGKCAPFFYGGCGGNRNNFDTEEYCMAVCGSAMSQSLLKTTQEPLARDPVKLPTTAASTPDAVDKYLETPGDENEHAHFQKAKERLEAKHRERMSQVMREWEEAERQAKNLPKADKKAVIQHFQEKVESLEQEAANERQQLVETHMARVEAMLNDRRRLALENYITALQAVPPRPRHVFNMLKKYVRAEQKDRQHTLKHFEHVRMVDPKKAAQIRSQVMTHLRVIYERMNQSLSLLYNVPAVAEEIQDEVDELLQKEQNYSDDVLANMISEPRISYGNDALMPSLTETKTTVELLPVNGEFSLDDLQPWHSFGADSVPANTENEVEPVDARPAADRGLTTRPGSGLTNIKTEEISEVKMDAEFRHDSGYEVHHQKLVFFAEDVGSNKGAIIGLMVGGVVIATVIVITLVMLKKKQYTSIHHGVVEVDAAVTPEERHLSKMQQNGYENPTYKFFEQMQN

- Activity [1]: Active
- Ki [2]: 6.9 nM
- Activity (Mus musculus [3]): Active
- Activity (Mus musculus [4]): Active
SMILES: CN(C)c1ccc(/C=C/C(=O)/C=C/c2ccc(OCCOCCOCCF)cc2)cc1
